Test results from ChEMBL document CHEMBL3232922, “Discovery and SAR of 6-alkyl-2,4-diaminopyrimidines as histamine H₄ receptor antagonists” (J Med Chem, 2014).

Key:
[1] = AUC in Sprague-Dawley rat at 500 mg/kg, po; format: ADME, organism-based; set-up: dose 500 mg/kg, route oral; details: plasma
[2] = target: Voltage-gated inwardly rectifying potassium channel KCNH2 (Homo sapiens, UniProt Q12809); test: Inhibition of human ERG channel up to 30 uM by astemizole binding assay
[3] = Permeability from basolateral to apical side in human Caco cells; format: ADME, cell-based; details: Caco-2, read-out: permeability
[4] = Clearance in beagle dog at 2 mg/kg, iv; format: ADME, organism-based, Canis lupus familiaris; set-up: dose 2 mg/kg, route intravenous; details: beagle, in vivo
[5] = Ratio of drug level in brain to plasma in mouse at 5 mg/kg, po administered as single dose […] by LC-MS/MS analysis; format: ADME, organism-based; set-up: dose 5 mg/kg, route oral; details: brain and plasma
[6] = Permeability from apical to basolateral side in human Caco cells; format: ADME, cell-based; details: Caco-2, read-out: permeability
[7] = Cmax in Sprague-Dawley rat at 10 mg/kg, po; format: ADME, organism-based; set-up: dose 10 mg/kg, route oral; details: in vivo
[8] = Cmax in beagle dog at 10 mg/kg, po; format: ADME, organism-based, Canis lupus familiaris; set-up: dose 10 mg/kg, route oral; details: in vivo
[9] = Initial plasma concentration in Sprague-Dawley rat at 2 mg/kg, iv; format: ADME, organism-based; set-up: dose 2 mg/kg, route intravenous
[10] = Half life in Sprague-Dawley rat at 200 mg/kg, po; format: ADME, organism-based; set-up: dose 200 mg/kg, route oral; details: in vivo
[11] = Clearance in Sprague-Dawley rat at 2 mg/kg, iv; format: ADME, organism-based; set-up: dose 2 mg/kg, route intravenous; details: Sprague-Dawley, in vivo
[12] = Fraction unbound in mouse plasma; format: ADME, cell-free
[13] = Tmax in mouse brain at 5 mg/kg, po administered as single dose by LC-MS/MS analysis; format: ADME, organism-based; set-up: dose 5 mg/kg, route oral
Summary of the method: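 Mice received one oral dose of 5 mg/kg. Brain, liver and kidneys were surgically removed from three mice per time point for up to 96 h after dosing. Tissue drug levels were measured by LC–MS/MS with a lower limit of quantitation of 1 ng/g. Tmax and t1/2 are reported as means.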

[14] = Half life in rat at 10 mg/kg, po; format: ADME, organism-based; set-up: dose 10 mg/kg, route oral; details: in vivo

Voltage-gated inwardly rectifying potassium channel KCNH2, sequence (Q12809 whole entry): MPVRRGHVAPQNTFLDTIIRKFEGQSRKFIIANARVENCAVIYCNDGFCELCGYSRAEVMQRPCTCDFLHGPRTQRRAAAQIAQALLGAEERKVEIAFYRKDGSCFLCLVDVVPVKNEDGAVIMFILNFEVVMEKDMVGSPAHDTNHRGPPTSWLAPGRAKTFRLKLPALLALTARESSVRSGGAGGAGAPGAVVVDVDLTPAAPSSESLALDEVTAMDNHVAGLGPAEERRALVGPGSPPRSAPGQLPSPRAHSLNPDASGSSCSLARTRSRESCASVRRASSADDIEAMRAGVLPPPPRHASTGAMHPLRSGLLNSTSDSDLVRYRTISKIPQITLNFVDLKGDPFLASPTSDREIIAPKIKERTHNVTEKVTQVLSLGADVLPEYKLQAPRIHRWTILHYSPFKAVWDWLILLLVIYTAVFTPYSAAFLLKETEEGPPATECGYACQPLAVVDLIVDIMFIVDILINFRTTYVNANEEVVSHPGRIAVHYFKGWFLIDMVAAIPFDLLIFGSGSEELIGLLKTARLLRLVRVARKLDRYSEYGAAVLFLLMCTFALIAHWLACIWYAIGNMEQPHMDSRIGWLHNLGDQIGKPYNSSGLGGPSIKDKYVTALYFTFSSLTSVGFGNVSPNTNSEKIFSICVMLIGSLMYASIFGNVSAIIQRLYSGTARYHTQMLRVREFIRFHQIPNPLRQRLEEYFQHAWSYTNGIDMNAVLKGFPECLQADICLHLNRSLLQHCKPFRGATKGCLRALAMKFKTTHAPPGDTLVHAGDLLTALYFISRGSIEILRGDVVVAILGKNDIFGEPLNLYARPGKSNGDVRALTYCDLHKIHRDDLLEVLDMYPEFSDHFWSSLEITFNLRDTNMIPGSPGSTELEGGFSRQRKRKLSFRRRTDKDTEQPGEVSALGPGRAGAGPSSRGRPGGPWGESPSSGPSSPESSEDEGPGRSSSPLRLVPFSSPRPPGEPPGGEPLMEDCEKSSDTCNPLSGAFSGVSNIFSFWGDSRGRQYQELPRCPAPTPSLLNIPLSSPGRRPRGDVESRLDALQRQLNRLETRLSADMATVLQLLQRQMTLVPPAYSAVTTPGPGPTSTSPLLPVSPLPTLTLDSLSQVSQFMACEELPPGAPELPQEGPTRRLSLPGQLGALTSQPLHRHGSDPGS

AUC [1]: 184 µM·h | Papp B→A [3]: 22 ×10⁻⁶ cm/s | clearance [4]: 23.3 mL/min/kg | Kp [5]: 22.7 | Papp A→B [6]: 23 ×10⁻⁶ cm/s | Cmax [7]: 260 nM | Cmax [8]: 3900 nM | C0 [9]: 1100 nM | half-life [10]: 6.16 h | clearance [11]: 91.7 mL/min/kg | fraction unbound [12]: 0.76 | Tmax [13]: 6 h | half-life [14]: 7.5 h
Structure (SMILES): CC(C)c1cc(N2CC[C@@H](N)C2)nc(N)n1 [JNJ-39758979]
inhibition (INH) [2]: Not Active
